This is an account of results in ChEMBL document CHEMBL4325899, “Synthesis and photocytotoxic activity of [1,2,3]triazolo[4,5-h][1,6]naphthyridines and [1,3]oxazolo[5,4-h][1,6]naphthyridines” (Eur J Med Chem, 2019).

Calls of active or inactive are those of the source. No cut-off for these calls is given here.

Data set [1] is described as follows: Dark toxicity against human MCF7 cells preincubated for 5 mins followed by compound washout and measured after 72 hrs by MTT assay. Type of data set: cell-based. Put shortly: (§1)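 Cells were plated and allowed to attach overnight. Compounds were diluted in DMSO (0.5% final), with each concentration in triplicate, and applied for 5 min. Cells were then washed in PBS and given fresh medium. Without irradiation, cells were held 72 h at up to 50 μM. MTT (5 mg/mL stock) was added for 4 h, crystals were dissolved in SDS/HCl overnight, and absorbance was read at 540 nm. CC50 is the concentration killing 50% of cells, taken as the mean of at least three experiments.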
For orientation: Formazan colour is commonly taken as a measure of viable cells.

A short description of data set [2]: Selectivity index, ratio of EC50 for human MCF10A cells under UV irradiation at 1.5 J/cm2 to EC50 for human MCF7 cells under UV irradiation at 1.5 J/cm2. It is filed as toxicity. Particulars: MCF10A cells versus MCF7 cells, read-out: Ratio EC50. The gist of the method:
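SI is the EC50 under irradiation in non-tumor MCF10A cells divided by the EC50 under irradiation in the tumor line. Both were MTT read-outs 72 h after 1.5 J/cm² at 365 nm.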

Data set [3] concerns A-375. As to the kind of experiment: Phototoxicity against human A375 cells preincubated for 5 mins followed by compound washout and subsequent UV irradiation at 1.5 J/cm2 for 5 mins measured after 72 hrs by MTT assay. Type of data set: functional, cell-based. The following applies: A-375, light or radiation study. The gist of the method: (§2)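 Compounds were diluted in DMSO (0.5% final), applied in triplicate for 5 min, then washed out with PBS. After medium removal, cells were irradiated on ice for 5 min at 365 nm (1.5 J/cm²) and then kept 72 h at 37 °C. Viability was read by MTT at 540 nm and expressed relative to 0.5% DMSO controls given the same treatment. EC50 is the concentration killing 50%, as the mean ± SD of at least three experiments.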

The test system of data set [4] is MCF7. Nature of the data set: Induction of ROS generation in human MCF7 cells at 0.5 to 2 uM preincubated for 30 mins followed by irradiation at 1.5 J/cm2 for 2 hrs in presence of NAC by H2DCFDA probe-based fluorescence assay. It is filed as functional, cell-based. The gist of the method: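 This is the DCF assay in MCF7 cells run as for irradiated samples (30 min compound, 10 µM H2DCFDA, 1.5 J/cm²). Before treatment, cells were pre-incubated with N-acetylcysteine at […]. Fluorescence was read 2 h after light exposure, relative to irradiated untreated controls, with three independent experiments.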

Data set [5] relates to MCF7. As to the kind of experiment: Cell cycle arrest in human MCF7 cells assessed as accumulation of cells at G2/M phase at EC75 after 24 hrs under UV-irradiation by propidium iodide staining-based flow cytometric analysis (reference value: 26.3%). It is filed as functional. Background: A flow cytometer gives signals particle by particle.
Data set [6] deals with MCF7. Nature of the data set: Induction of apoptosis in human MCF7 cells assessed as apoptotic cells at EC25 to EC75 after 4 hrs in presence of photoirradiation by Annexin V-FITC/propidium iodide staining-based flow cytometric analysis relative to control. Type of data set: functional.
Data set [7] concerns MCF7. As to the kind of experiment: Induction of mitochondrial dysfunction in human MCF7 cells assessed as organelle swelling at 2 uM after 120 mins in presence of UV irradiation by Mitotracker Orange CMTM-ROS staining-based confocal microscopic analysis. Type of data set: functional, cell-based. Put shortly:
(§3)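 MCF7 cells (4x10⁵) were plated on glass slides for 24 h. They were then loaded with MitoTracker Orange CMTM-ROS (150 nM) for 45 min in phenol-red-free, serum-free medium, before 2 µM compound and UV photoactivation. Cells were fixed in 2% PFA 20 min or 2 h after UV and imaged confocally (ex 543 nm, em 560–620 nm). PMA (400 nM) served as ROS-inducer control.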

Data set [8] is described as follows: Dark toxicity against human A375 cells preincubated for 5 mins followed by compound washout and measured after 72 hrs by MTT assay. It is filed as cell-based, A-375. The gist of the method:
as §1

A short description of data set [9]: Solubility of the compound in DMSO. It is filed as physicochemical.
The subject of data set [10] is MCF7. Nature of the data set: Cell cycle arrest in human MCF7 cells assessed as accumulation at G0/G1 phase at EC25 after 24 hrs under UV-irradiation by propidium iodide staining-based flow cytometric analysis (reference value: 44.2%). Type of data set: functional.
Data set [11] has as its system MCF7. As to the kind of experiment: Phototoxicity index, ratio of CC50 for human MCF7 cells to EC50 for human MCF7 cells under UV irradiation at 1.5 J/cm2.
Data set [12] relates to MCF7. Nature of the data set: Cell cycle arrest in human MCF7 cells assessed as accumulation at S phase at EC25 after 24 hrs under UV-irradiation by propidium iodide staining-based flow cytometric analysis (reference value: 24.7%). It is filed as functional.
Data set [13] concerns MCF7. Nature of the data set: Cell cycle arrest in human MCF7 cells assessed as accumulation of cells at S phase at EC75 after 24 hrs under UV-irradiation by propidium iodide staining-based flow cytometric analysis (reference value: 24.7%). It is filed as functional.
The subject of data set [14] is MCF7. As to the kind of experiment: Induction of lysosomal activation in human MCF7 cells assessed as late apoptotis at 2 uM after 2 hrs in presence of UV irradiation by Lysotracker Green DND 26 staining-based confocal microscopic analysis. It is filed as functional, cell-based. Put shortly:
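MCF7 cells (4x10⁵) on glass slides were loaded with LysoTracker Green DND-26 (175 nM) for 45 min in phenol-red-free, serum-free medium, before 2 µM compound with or without UV activation. Cells were fixed in 2% PFA 20 min or 2 h after UV and imaged confocally (ex 488 nm, em 500–530 nm). Controls were untreated cells with and without irradiation, and cells given PMA (400 nM).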

For data set [15], the system named is MCF7. As to the kind of experiment: Cell cycle arrest in human MCF7 cells assessed as accumulation at subG1 phase at EC25 after 24 hrs under UV-irradiation by propidium iodide staining-based flow cytometric analysis (reference value: 4.8%). Type of data set: functional.
Data set [16] has as its system A-375. As to the kind of experiment: Phototoxicity index, ratio of CC50 for human A375 cells to EC50 for human A375 cells under UV irradiation at 1.5 J/cm2.
Data set [17] relates to MCF7. As to the kind of experiment: Induction of mitochondrial dysfunction in human MCF7 cells assessed as perinuclear clustering at 2 uM after 20 mins in presence of UV irradiation by Mitotracker Orange CMTM-ROS staining-based confocal microscopic analysis. It is filed as functional, cell-based. The gist of the method:
as §3

The test system of a further data set is HT-29. As to the kind of experiment: Phototoxicity index, ratio of CC50 for human HT-29 cells to EC50 for human HT-29 cells under UV irradiation at 1.5 J/cm2.
Data set [18] has as its system MCF7. As to the kind of experiment: Cell cycle arrest in human MCF7 cells assessed as accumulation of cells at S phase at EC50 after 24 hrs under UV-irradiation by propidium iodide staining-based flow cytometric analysis (reference value: 24.7%). It is filed as functional.
Another data set concerns MCF-10A. Nature of the data set: Phototoxicity against human MCF10A cells preincubated for 5 mins followed by compound washout and subsequent UV irradiation at 1.5 J/cm2 for 5 mins measured after 72 hrs by MTT assay. It is filed as cell-based. The following applies: light or radiation study. Put shortly: as §2
The nature of data set [19]: Drug localization in cytoplasm of human MCF7 cells assessed as punctate formation at 2 uM measured within 10 mins by confocal microscopic analysis. The following applies: mcf7, 10 min. It is filed as ADME, subcellular.
The test system of data set [20] is MCF7. Nature of the data set: Induction of mitochondrial dysfunction in human MCF7 cells assessed as organelles fusion at 2 uM after 120 mins in presence of UV irradiation by Mitotracker Orange CMTM-ROS staining-based confocal microscopic analysis. Type of data set: functional, cell-based. The gist of the method:
as §3

The subject of data set [21] is MCF7. Nature of the data set: Cell cycle arrest in human MCF7 cells assessed as accumulation of cells at G2/M phase at EC50 after 24 hrs under UV-irradiation by propidium iodide staining-based flow cytometric analysis (reference value: 26.3%). Type of data set: functional.
Data set [22] relates to MCF7. As to the kind of experiment: Cell cycle arrest in human MCF7 cells assessed as accumulation of cells at G0/G1 phase at EC75 after 24 hrs under UV-irradiation by propidium iodide staining-based flow cytometric analysis (reference value: 44.2%). Type of data set: functional.

The term CC50 denotes the concentration that lowers cell viability or growth by half. A low value points to harm at low concentration. As a reminder, the EC50 is the midpoint of the concentration-response curve. Higher therefore signals lower potency in that assay. On to `COc1ccc(-c2nc3c(nc(C)c4ccc(-c5ccccc5)nc43)o2)cc1`, for which the CC50 at 72 h in data set [1] and in data set [8] was above 50000 nM in each case. In data set [2], the selectivity ratio was 86. Moreover, the results for the EC50 with A-375 [3] and in the data set with MCF-10A were 11 nM and 864 nM, respectively. In addition, in the data set on MCF7 [4], the outcome was inactive. For the same compound, the Activity with MCF7 [5] is recorded as 26.9%; with MCF7 [6], 34 - 50%; with MCF7 [10], 44.1%; in the data set on MCF7 [12], 24.8%; in the data set with MCF7 [13], 26.3%; in the data set with MCF7 [15], 4.3%. In addition, the Activity with MCF7 [18] came to 25.6%; with MCF7 [21], 26.9%; with MCF7 [22] it was 42.4%. For the same compound, the result in the data set with MCF7 [7], with MCF7 [14], in the data set on MCF7 [17] and in the data set with MCF7 [20] was Active. In [9], the solubility result was “Soluble”. Moreover, the results for the “Ratio CC50/EC50” value in the data set with MCF7 [11], in the data set with A-375 [16] and with HT-29 were above 5000, above 4545 and above 4167, respectively. Further, in data set [19], the Drug uptake entry was “Active”.
